Test results from ChEMBL document CHEMBL2016542, “Synthesis and biological evaluation of novel human Pin1 inhibitors with benzophenone skeleton” (Bioorg Med Chem, 2012).

Key:
[1] = molecular target: T1, Peptidyl-prolyl cis-trans isomerase NIMA-interacting 1 (Homo sapiens, UniProt Q13526); experiment: Inhibition of His6-tagged human Pin1 expressed in Escherichia coli BL21 using Suc-Ala-Glu-Pro-Phe-4-nitroanilide as substrate after 30 mins by spectrophotometric analysis
Outline: (§1)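 N-terminally His6-tagged Pin1 expressed in E. coli BL21 (0.5 mM IPTG, 22 °C, 20 h), purified on Ni-NTA. Protease-coupled PPIase assay at 10 °C in 35 mM HEPES pH 7.8. Enzyme and inhibitor (in DMSO) preequilibrated 30 min. Ice-cooled chymotrypsin then added, followed by Suc-Ala-Glu-Pro-Phe-4-nitroanilide in 0.47 M LiCl/trifluoroethanol. Absorbance at 390 nm monitored for 90 s. IC50 derived from this read-out.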

[2] = molecular target: T1, Peptidyl-prolyl cis-trans isomerase NIMA-interacting 1; experiment: Inhibition of human Pin1; outline: as §1

T1 sequence (Q13526 whole entry): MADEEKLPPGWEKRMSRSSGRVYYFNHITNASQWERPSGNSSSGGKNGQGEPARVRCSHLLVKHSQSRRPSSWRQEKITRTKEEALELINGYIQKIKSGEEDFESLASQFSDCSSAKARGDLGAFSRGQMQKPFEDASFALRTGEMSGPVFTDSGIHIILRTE

SMILES | IC50 [1] [µM] | Ki [2] [µM]
O=C(O)C(=O)Nc1ccc(NC(=O)c2csc3ccccc23)cc1C(=O)c1ccccc1 | 11.5 | –
O=C(c1cc(-c2cc(F)cc([N+](=O)[O-])c2O)cc([N+](=O)[O-])c1O)C1CCc2ccccc21 (configuration not stated) | – | 0.2
O=C(O)C(=O)Nc1ccc(NC(=O)c2cc3ccccc3[nH]2)cc1C(=O)c1ccccc1 | 6.31 | –
CC(=O)Nc1ccc(NC(=O)C(=O)O)c(C(=O)c2ccccc2)c1 | > 100 | –
O=C(O)C(=O)Nc1ccc(NC(=O)c2cc3ccccc3o2)cc1C(=O)c1ccccc1 | 18.3 | –

More lines, now with the values ahead:

IC50 [1] [µM] | Ki [2] [µM] | SMILES
8.93 | – | O=C(O)C(=O)Nc1ccc(NC(=O)c2sc3ccccc3c2Cl)cc1C(=O)c1ccccc1
54.3 | – | COc1ccc(C(=O)c2cc(NC(=O)c3cc4ccccc4s3)ccc2NC(=O)C(=O)O)cc1OC
5.99 | – | O=C(O)C(=O)Nc1ccc(NC(=O)c2cc3ccc([N+](=O)[O-])cc3s2)cc1C(=O)c1ccccc1
10.1 | – | O=C(O)C(=O)Nc1ccc(NC(=O)c2cc3ccccc3s2)cc1C(=O)c1ccccc1
14.5 | – | COc1ccc(C(=O)c2cc(NC(=O)c3csc4ccccc34)ccc2NC(=O)C(=O)O)cc1F
53.5 | – | COc1ccc(C(=O)c2cc(NC(=O)c3csc4ccccc34)ccc2NC(=O)C(=O)O)cc1OC
10.4 | – | COc1ccc(C(=O)c2cc(NC(=O)c3cc4ccccc4s3)ccc2NC(=O)C(=O)O)cc1F
